Nine compounds from ChEMBL document CHEMBL1142928, “Substitution at the 8-position of 3''-deoxy-cyclic ADP-carbocyclic-ribose, a highly potent Ca2+-mobilizing agent, provides partial agonists” (Bioorg Med Chem, 2007) can be followed below.

Active and inactive are the calls of the source. The calls are words filed in the database; no cut-off is given here.

Holding throughout (type): functional
The subject of test [1] is Echinoidea. As to the kind of experiment: Calcium-mobilizing activity in Sea urchin egg homogenate relative to cADPcR. The method in brief: (§1)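 Homogenate of Hemicentrotus pulcherrimus sea urchin eggs. Ca2+ release was monitored fluorometrically with fura-2 as the F340/F380 ratio over a range of analogue concentrations. Each response was expressed as the percent change in ratio relative to the response to the maximal cADPcR concentration. EC50 values were taken from dose–response curves.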

Test [2] relates to Echinoidea. As to the kind of experiment: Inhibition of cADPcR-induced calcium release in Sea urchin egg homogenate. The method in brief:
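Hemicentrotus pulcherrimus egg homogenate was read by fura-2 fluorescence ratio (F340/F380). Homogenate was exposed to graded analogue concentrations, then challenged with the maximal concentration of cADPcR. IC50 values were derived from dose-dependent desensitization (cross-desensitization) of the cADPcR-induced Ca2+ release.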

The test system of test [3] is Echinoidea. Put plainly: Calcium-mobilizing activity in Sea urchin egg homogenate. The method in brief: as §1

Take `[N-]=[N+]=Nc1nc2c(N)[n+]3cnc2n1[C@@H]1O[C@H](COP(=O)(O)OP(=O)([O-])OC[C@@H]2C[C@@H](O)[C@H]3C2)[C@@H](O)[C@H]1O`: the Activity with Echinoidea [1] turned out to be 16%. In the test on Echinoidea [2], the 50% inhibitory concentration (IC50) was 1100 nM. In addition, the EC50 in the test with Echinoidea [3] was determined as 490 nM.

For `CCCNc1nc2c(N)[n+]3cnc2n1[C@@H]1O[C@H](COP(=O)(O)OP(=O)([O-])OC[C@@H]2C[C@@H](O)[C@H]3C2)[C@@H](O)[C@H]1O`, in the test with Echinoidea [3], the outcome was inactive.

`Nc1c2ncn3c2nc[n+]1[C@@H]1C[C@H](COP(=O)([O-])OP(=O)(O)OC[C@H]2O[C@@H]3[C@H](O)[C@@H]2O)C[C@H]1O`: in the test on Echinoidea [1], the Activity worked out at 100%. Further, the EC50 in the test on Echinoidea [3] worked out at 17 nM.

Regarding `[N-]=[N+]=Nc1nc2c(N)[n+]3cnc2n1[C@@H]1O[C@H](COP(=O)(O)OP(=O)([O-])OC[C@H]2C[C@@H]3[C@H](O)[C@@H]2O)[C@@H](O)[C@H]1O`, in the test on Echinoidea [2], the IC50 is 4200 nM.

For the compound `Nc1nc2c(N)[n+]3cnc2n1[C@@H]1O[C@H](COP(=O)([O-])OP(=O)(O)OC[C@H]2C[C@@H]3[C@H](O)[C@@H]2O)[C@@H](O)[C@H]1O`, the Activity in the test with Echinoidea [1] was 33%. Besides, the IC50 in the test on Echinoidea [2] was 96 nM. For the same compound, the EC50 in the test on Echinoidea [3] turned out to be 89 nM.

Regarding `Nc1c2ncn3c2nc[n+]1[C@@H]1C[C@H](COP(=O)([O-])OP(=O)(O)OC[C@H]2O[C@@H]3[C@H](O)[C@@H]2O)[C@@H](O)[C@H]1O`, the EC50 with Echinoidea [3] came out at 79 nM.

`Nc1c2nc(Cl)n3c2nc[n+]1[C@@H]1C[C@H](COP(=O)(O)OP(=O)([O-])OC[C@H]2O[C@@H]3[C@H](O)[C@@H]2O)[C@@H](O)[C@H]1O`: in the test with Echinoidea [2], the IC50 was found to be 3000 nM.

On to `Nc1nc2c(N)[n+]3cnc2n1[C@@H]1O[C@H](COP(=O)(O)OP(=O)([O-])OC[C@@H]2C[C@@H](O)[C@H]3C2)[C@@H](O)[C@H]1O`, for which the Activity in the test with Echinoidea [1] stood at 14%. Also, the IC50 in the test on Echinoidea [2] is 44 nM. The EC50 in the test on Echinoidea [3] turned out to be 17 nM.

Consider `Nc1c2nc(Cl)n3c2nc[n+]1[C@@H]1C[C@H](COP(=O)([O-])OP(=O)(O)OC[C@H]2O[C@@H]3[C@H](O)[C@@H]2O)C[C@H]1O`, for which the Activity with Echinoidea [1] turned out to be 21%. In addition, in the test on Echinoidea [2], the concentration for half-maximal inhibition (IC50) is 410 nM. The EC50 with Echinoidea [3] is 190 nM.
